# PRMT1 FP inh: PRMT1 (human) inhibition, primary screen; recombinant PRMT1, activity-based probe fluorescence polarization; 370,000 tested, 1.3% active; inhibition, % at 2.79 µM;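 active means inhibition above about 21% made by adding two undisclosed values, limit read from the data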
# HTRA1 inh: inhibitors of human serine peptidase HTRA1. 340,000 tested, 0.5% active. AID 504803. inhibition, % at 5.96 µM. recombinant HTRA1, FP-rhodamine activity-based probe, fluorescence polarization. Q92743; in the data active means inhibition above about 36%;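 further: 0% = enzyme with DMSO and 100% = wells lacking enzyme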
# mABHD4 FP: inhibitors of mouse ABHD4 | Q8VD66 | purified mABHD4, FP-Rh probe fluorescence polarization | inhibition, % at 8.92 µM | 370,000 tested, 0.54% active | AID 720543;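 active means inhibition exceeding the mean over every tested compound plus 3 SD, cut at about 30% in these data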;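 further: 0% = plate median of compound wells and 100% = S159A mutant with DMSO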
#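 system = mouse ABHD4 enzyme, wild type | medium = HEPES pH 7.0, NaCl, Pluronic buffer | also added = FP-Rh probe | incubation = Enzyme–compound pre-incubation 45 min, then probe 60 min, both 25 °C | technique = fluorescence polarization, excitation 525 nm, emission 598 nm, BODIPY TMR filters | controls = S159A mutant high control, sample median low control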
# GASC-1 inh: inhibitors of human GASC-1 (JMJD2C) demethylase; Q9H3R0; GST-JMJD2C(1-420) H3K9me3 demethylation, DELFIA europium; AID 2099; 330,000 tested, 0.069% active; inhibition, % at 2.35 µM;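 active means more than half of a compound's replicate wells show inhibition beyond 50%, single wells judged on their own value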;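 further: signal counts dimethyl H3K9 product captured on neutravidin plate; 0% = median of DMSO wells and 100% = 0.3 times that DMSO median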
# Target sequence (Q9H3R0 1-420 limits assumed): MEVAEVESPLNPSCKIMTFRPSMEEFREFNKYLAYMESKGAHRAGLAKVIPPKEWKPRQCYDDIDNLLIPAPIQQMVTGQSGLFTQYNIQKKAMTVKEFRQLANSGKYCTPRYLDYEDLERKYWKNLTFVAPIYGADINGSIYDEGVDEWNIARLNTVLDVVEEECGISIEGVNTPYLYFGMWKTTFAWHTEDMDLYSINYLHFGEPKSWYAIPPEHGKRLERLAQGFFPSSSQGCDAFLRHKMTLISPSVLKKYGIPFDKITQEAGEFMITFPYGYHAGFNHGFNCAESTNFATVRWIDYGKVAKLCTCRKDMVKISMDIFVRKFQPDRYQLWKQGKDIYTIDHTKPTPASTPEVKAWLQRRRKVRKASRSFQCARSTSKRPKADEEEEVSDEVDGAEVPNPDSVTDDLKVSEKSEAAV
# SIAE primary: human SIAE inhibition, primary screen; Q9HAT2; SIAE FP-Rh probe binding, fluorescence polarization; inhibition, % at 9.66 µM; 370,000 tested, 0.69% active; AID 1053197;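 active means inhibition above a cutoff: mean of compounds within the control limits plus 3 SD of those, cut at about 17% in these data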;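 further: 0% = plate median of compound wells and 100% = probe without SIAE protein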
# ABHD4 confirm: confirmation of mouse ABHD4 inhibitors; shares compounds with mABHD4 FP; purified mABHD4, FP-Rh probe fluorescence polarization; inhibition, % at 8.92 µM; 1,800 tested, 55% active;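 active means mean inhibition across replicates above the hit cutoff set in the primary screen, cut at about 30% in these data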;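 further: 0% = wild-type ABHD4 with DMSO and 100% = catalytically dead S159A mutant with DMSO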
# * = called active by the depositor; x = not tested or not shown; ! = a repeat was not active. Sampled rows, rich in hits. Any-hit rate of the full collection: about 2.4%.
SMILES,PRMT1 FP inh,HTRA1 inh,mABHD4 FP,GASC-1 inh,SIAE primary,ABHD4 confirm
CCOC(=O)[C@]12CCCC=C1N(Cc1ccc(Cl)cc1Cl)C(=O)[C@H](CC(=O)NCc1ccc(C)o1)C2,2,x,-12,x,-7,x
O=C(Nc1sc(-c2ccccc2)cc1C(=O)O)c1ccccc1,-1,-16,36*,-14,-80,37*
CC(NC(=O)Cc1cccs1)c1ccc2c(c1)OCO2 (stereo unspecified),5,7,6,2,3,x
COc1ccc(NC(=O)c2ccc(NC(=O)C(C)C)cc2)c([N+](=O)[O-])c1,1,0,-6,-4,4,x
COc1ccc(-c2csc(NS(=O)(=O)c3ccc([N+](=O)[O-])cc3)n2)cc1,1,4,37*,-2,7,34*
O=C1NC[C@H](Cc2ccc(O)cc2)N(C[C@@H]2CCCN2C[C@H](Cc2ccccc2)N2C[C@H](Cc3ccc(O)cc3)N(CC3CCCCCC3)C(=O)C2=O)C1=O,-6,x,2,x,5,x
CC(C)C[C@H]1COc2cc(N3CCCC3)ccc2S(=O)(=O)N1C,-4,x,9,x,-5,x
Cc1ccc(CNC(=O)c2ccc3c(=O)[nH]c4c(C(=O)NCC5CCCO5)sc(=S)n4c3c2)cc1 (stereo unspecified),3,10,33*,-3,10,41*
O=C(Nc1ccccc1F)c1ccc2c(c1)CCN2S(=O)(=O)c1ccccc1,-1,-32,80*,13,-10,-21
COc1cccc(OC)c1C(=O)Nc1ccc(N2CCCC2)cc1,3,4,33*,-16,9,38*
c1ccc2c(-c3ccc(OCCN4CCCCC4)cc3)c(-c3ccsc3)sc2c1,-2,-12,40*,1,2,26
CCCN1CCS(=O)(=O)N(Cc2cn(Cc3ccccc3)nn2)C(C(=O)OC)C1 (stereo unspecified),0,x,4,x,2,x
COc1cc(C2c3sc(=O)[nH]c3SC3C(=O)N(c4ccc(Br)cc4)C(=O)C32)ccc1O (stereo unspecified),8,0,34*,-8,-2,15
CCCCCNC(=O)c1ccc2c(=O)[nH]c3c(C(=O)NCC4CCCO4)sc(=S)n3c2c1 (stereo unspecified),0,9,32*,13,-1,40*
C/C(=N\Nc1cccc(C(=O)O)c1)c1cc2ccccc2o1,8,2,32*,25,1,30*
COc1cccc(/C=N/Nc2snc(SC)c2C#N)c1O,0,6,33*,4,-24,23
Cc1c(NC(=O)C2CCCN(S(=O)(=O)c3ccc(Cl)s3)C2)c(=O)n(-c2ccccc2)n1C (stereo unspecified),7,x,-12,x,-2,x
N#CCC(=O)NNc1c([N+](=O)[O-])cc(C(F)(F)F)cc1[N+](=O)[O-],3,x,43*,2,7,5
C#Cc1cccc(Nc2nc(NCc3ccccc3OC)nc3ccsc23)c1,2,x,-7,x,-16,x
COc1cc(NS(=O)(=O)c2ccc(NC(=O)CSC3=NCCS3)cc2)nc(OC)n1,x,x,x,-9,x,x
O=C1CC(Nc2ccc(N3CCOCC3)cc2)C(=O)N1c1ccccc1F (stereo unspecified),17,16,50*,-6,14,2
Cc1ccccc1CN1CCCCC(NC(=O)Nc2ccccc2-c2ccccc2)C1=O (stereo unspecified),6,x,-7,x,-4,x
C=C1CCC2C(C)(C(=O)O)CCCC2(C)C1CCC(CO)CCO (stereo unspecified),-1,x,1,x,-4,x
Cc1ccc(-c2nc3ncccn3c2NC(=O)Nc2ccc(OC(F)(F)F)cc2)cc1,-5,x,5,x,6,x
CCCCCCNC(=O)C1CSCCS(=O)(=O)N1Cc1ccc(OC)cc1 (stereo unspecified),-2,x,2,x,0,x
CCOC(=O)[C@]12CCCCC/C=C\1N(CCc1ccc(Cl)cc1)C(=O)[C@H]2CC(=O)N1CCOCC1,1,x,2,x,6,x
Cc1ccc(S(=O)(=O)N2[C@@H](c3ccccc3F)C(C(=O)O)=CC[C@H]2c2ccc(C(C)C)cc2)cc1,-2,-53,33*,1,-1,27
O=C(CCNS(=O)(=O)c1ccccc1C(F)(F)F)NNC(=O)C1COc2ccccc2O1 (stereo unspecified),-2,-4,42*,2,3,-1
COc1ccc(OC)c(N2Cc3cc(C)c(C)cc3C2)c1,5,31,30*,0,9,36*
C#CCN1CC(N(C)CCOC(=O)c2cc3ccccc3[nH]2)CS1(=O)=O (stereo unspecified),2,x,4,x,2,x

# Compound activity from PubChem BioAssay.
